According to ChEMBL document CHEMBL1148632, “Discovery of a novel family of SARS-CoV protease inhibitors by virtual screening and 3D-QSAR studies” (J Med Chem, 2006):

Target: Replicase polyprotein 1a (Severe acute respiratory syndrome-related coronavirus, UniProt P0C6U8)
Assay: Inhibition of SARS coronavirus 3C-like protease
Conditions: read-out: -Log IC50 (converted)
In short: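 Recombinant SARS-CoV 3CLpro (pET32Xa/LIC construct) at 50 nM with 6 µM fluorogenic peptide Dabcyl-KTSAVLQ-SGFRKME-Edans in 20 mM Bis-Tris pH 7.0 at 25 °C. Cleavage read as fluorescence increase (ex 355, em 538 nm). Initial velocities plotted against inhibitor concentration; IC50 fitted with A[I] = A[0]×(1 − [I]/([I]+IC50)).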

Row | Structure (SMILES) | IC50 [µM]
1 | Cc1nc(SCC(=O)Nc2ccc([N+](=O)[O-])cc2)nc(O)c1C | > 1000

Same assay, conditions: read-out: IC50

Row | Structure (SMILES) | IC50 [µM]
2 | O=C(CSc1nccc(-c2cc(-c3ccc(Cl)cc3Cl)no2)n1)Nc1ccc(C(F)(F)F)cc1 | 15
3 | CC(C)c1ccc(NC(=O)CSc2nccc(-c3csc(COc4ccccc4Cl)n3)n2)cc1 | 200
4 | COC(OC)c1cc(O)nc(SCC(=O)Nc2ccc(C(F)(F)F)cc2)n1 | 200
5 | O=C(CSc1nccc(-c2cc(-c3ccccc3)no2)n1)Nc1ccc(Cl)cc1 | 15
6 | Cc1nc(-c2nc(-c3ccnc(SCC(=O)Nc4ccc(Cl)cc4)n3)cs2)cs1 | 14
7 | Cc1cc(O)nc(SCC(=O)Nc2cc(Cl)ccc2Oc2ccccc2)n1 | 100
8 | CC(C)c1ccc(NC(=O)CSc2nccc(-c3cccs3)n2)cc1 | 40
9 | N#Cc1c(-c2ccccc2)nc(SCC(=O)Nc2cccc(C(F)(F)F)c2)[nH]c1=O | 200
10 | CCC(Sc1nc(O)c(C#N)c(-c2cccc(OC)c2)n1)C(=O)Nc1ccc(C(C)=O)cc1 (centres undefined) | 60
11 | CSc1sc(-c2nc(C)cs2)c(C)c1-c1ccnc(SCC(=O)Nc2ccccc2Cl)n1 | 12
12 | CSc1sc(-c2nc(C)cs2)c(C)c1-c1ccnc(SCC(=O)Nc2ccc(Cl)cc2)n1 | 11
13 | Cc1cc(O)nc(SCC(=O)Nc2ccc(Oc3ccc(Cl)cc3)cc2)n1 | 200
14 | CCCCc1ccc(NC(=O)CSc2nc(O)c(C#N)c(C3CCCCC3)n2)c(C)c1 | 200
15 | Cc1nc(SCC(=O)Nc2ccc([N+](=O)[O-])cc2)nc(O)c1C | > 1000
16 | Cc1cc(C(F)(F)F)nc(SCC(=O)Nc2ccc(Cl)cc2F)n1 | 500
17 | COc1cccc(-c2nc(SCC(=O)Nc3ccc(C(C)=O)cc3)[nH]c(=O)c2C#N)c1 | 60
18 | CCOc1ccc(N2C(=O)CC(Sc3nc(C)cc(C)n3)C2=O)cc1 (centres undefined) | 300
19 | CCOC(=O)c1cnc(SCC(=O)Nc2ccc([N+](=O)[O-])cc2)nc1N | 250
20 | COc1ccc(-c2ccnc(SCC(=O)Nc3ccc(C(C)C)cc3)n2)cc1 | 400
21 | CC(Sc1nc(-c2ccccc2)c(C#N)c(=O)[nH]1)C(=O)Nc1ccc(Cl)cc1 (centres undefined) | 300
22 | COc1ccc(NC(=O)CSc2nc(O)cc(-c3ccccc3)n2)cc1OC | 45
23 | Cn1nc(-c2ccc(-c3ccnc(SCC(=O)Nc4ccc(Cl)cc4)n3)s2)cc1C(F)(F)F | 10
24 | CCCc1cc(O)nc(SCC(=O)Nc2ccc(Cl)cc2)n1 | 30
25 | O=C(CSc1nccc(-c2csc(-c3ccccc3)n2)n1)Nc1cc(Cl)cc(Cl)c1 | 3
26 | COc1cccc(-c2nc(SCC(=O)Nc3ccc(S(N)(=O)=O)cc3)[nH]c(=O)c2C#N)c1 | 40
27 | CC(C)(C)c1ccc(NC(=O)CSc2nc(C3CCCCC3)c(C#N)c(=O)[nH]2)cc1 | 350
28 | COc1cccc(-c2nc(SCC(=O)Nc3ccc([N+](=O)[O-])cc3)[nH]c(=O)c2C#N)c1 | 300
29 | O=C(CSc1nccc(-c2cc(-c3ccccc3Cl)no2)n1)Nc1ccc(Cl)cc1 | 15
